Reference: ChEMBL document CHEMBL1764995, “Design, synthesis, and evaluation of novel 3,6-diaryl-4-aminoalkoxyquinolines as selective agonists of somatostatin receptor subtype 2” (J Med Chem, 2011)

How the values were obtained:
[1] = Plasma clearance in dog at 2 mg/kg, iv and 10 mg/kg, po; type: ADME, organism-based, Canis lupus familiaris
[2] = Half life in dog at 2 mg/kg, iv and 10 mg/kg, po; type: ADME, organism-based, Canis lupus familiaris; conditions: in vivo
[3] = Volume of distribution at steady state in dog at 2 mg/kg, iv and 10 mg/kg, po; type: ADME, organism-based, Canis lupus familiaris; conditions: in vivo, read-out: Vdss
Homo sapiens [4] = organism: Homo sapiens; assay: Selectivity for human SST2 over human SST1
Summary of the method: (§1)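 Human sst1, sst2, sst3, sst4 or sst5 stably expressed in CHO cells; membrane displacement of 0.1 nM 125I-somatostatin-14 by compound 0-10000 nM, 30 min tracer preincubation then 3 h at room temperature, filtration and scintillation counting; selectivity taken from the binding values across subtypes.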

Homo sapiens [5] = organism: Homo sapiens; assay: Selectivity for human SST2 over human SST3; summary of the method: as §1
Homo sapiens [6] = organism: Homo sapiens; assay: Selectivity for human SST2 over human SST5; summary of the method: as §1
[7] = biological target: T1, Somatostatin receptor type 2 (Homo sapiens, UniProt P30874); assay: Agonist activity at human SST2 expressed in CHO cells assessed as inhibition of forskolin-stimulated cAMP release after 40 mins by luminescence assay; type: functional, cell-based
T1 sequence (P30874 whole entry): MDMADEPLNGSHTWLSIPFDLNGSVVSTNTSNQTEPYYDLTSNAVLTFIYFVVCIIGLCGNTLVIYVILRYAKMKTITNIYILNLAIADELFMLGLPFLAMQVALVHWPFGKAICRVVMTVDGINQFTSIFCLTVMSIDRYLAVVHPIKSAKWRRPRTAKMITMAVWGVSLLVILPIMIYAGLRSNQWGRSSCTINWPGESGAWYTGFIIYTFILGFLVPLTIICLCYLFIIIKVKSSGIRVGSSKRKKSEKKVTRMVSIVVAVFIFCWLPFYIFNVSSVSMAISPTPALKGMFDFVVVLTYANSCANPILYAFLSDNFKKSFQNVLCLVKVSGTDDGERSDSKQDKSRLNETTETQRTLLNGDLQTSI

[8] = biological target: T1, Somatostatin receptor type 2; assay: Displacement of I125-somatostatin-14 from human SST2 expressed in CHO cells after 3 hrs by scintillation counting; type: cell-based
[9] = biological target: T2, Gonadotropin-releasing hormone receptor (Homo sapiens, UniProt P30968); assay: Antagonist activity at GnRH receptor by GnRH; type: functional
T2 sequence (P30968 whole entry): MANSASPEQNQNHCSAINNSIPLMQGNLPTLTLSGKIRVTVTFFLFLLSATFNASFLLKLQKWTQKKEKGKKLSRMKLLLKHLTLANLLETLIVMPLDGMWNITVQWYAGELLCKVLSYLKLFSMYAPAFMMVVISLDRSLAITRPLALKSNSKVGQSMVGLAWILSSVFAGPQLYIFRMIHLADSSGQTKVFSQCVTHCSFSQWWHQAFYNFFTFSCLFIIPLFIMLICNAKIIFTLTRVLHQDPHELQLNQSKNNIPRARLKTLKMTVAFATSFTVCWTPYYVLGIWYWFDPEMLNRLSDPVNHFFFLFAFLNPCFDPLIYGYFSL

[10] = Plasma clearance in rat at 2 mg/kg, iv and 5 mg/kg, po; type: ADME, organism-based
[11] = Half life in rat at 2 mg/kg, iv and 5 mg/kg, po; type: ADME, organism-based; conditions: in vivo
[12] = Volume of distribution at steady state in rat at 2 mg/kg, iv and 5 mg/kg, po; type: ADME, organism-based; conditions: in vivo, read-out: Vdss
[13] = Oral bioavailability in rat at 2 mg/kg, iv and 5 mg/kg, po; type: ADME, organism-based; conditions: in vivo
[14] = Plasma clearance in dog at 0.125 mg/kg, iv; type: ADME, organism-based, Canis lupus familiaris; parameters: dose 0.125 mg/kg, route intravenous
Summary of the method: (§2)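 Dog PK after 0.125 mg/kg iv; plasma clearance (mL/min/kg), half-life (h) and steady-state volume of distribution (L/kg).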

[15] = Half life in dog at 0.125 mg/kg, iv; type: ADME, organism-based, Canis lupus familiaris; parameters: dose 0.125 mg/kg, route intravenous; conditions: in vivo; summary of the method: as §2
[16] = Volume of distribution at steady state in dog at 0.125 mg/kg, iv; type: ADME, organism-based, Canis lupus familiaris; parameters: dose 0.125 mg/kg, route intravenous; conditions: in vivo, read-out: Vdss; summary of the method: as §2
Rattus norvegicus [17] = assay: Antiangiogenic activity against laser-induced choroidal neovascularization rat model assessed as reduction in neovascular lesion area at 5 ug, intraocular administered once every 4 days; type: functional; parameters: scale not given: the % may be the effect or the level left
Summary of the method: (§3)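 Laser-induced choroidal neovascularization in male Brown Norway rats (175-225 g). After lasering and topical 0.5% proparacaine, 5 μL vehicle (5% ethanol in PBS) or compound injected intravitreally 3 mm posterior to iris on days 0, 4 and 8; neovascular lesion area measured.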

Rattus norvegicus [18] = assay: Antiangiogenic activity against laser-induced choroidal neovascularization rat model assessed as reduction in neovascular lesion area at 15 ug, intraocular administered once every 4 days; type: functional; parameters: scale not given: the % may be the effect or the level left; summary of the method: as §3
Rattus norvegicus [19] = assay: Antiangiogenic activity against laser-induced choroidal neovascularization rat model assessed as reduction in neovascular lesion area, intraocular administered once every 4 days; type: functional, organism-based; conditions: Eye; summary of the method: as §3
Rattus norvegicus [20] = assay: Inhibition of secretagogue-induced growth hormone release in iv dosed Wistar rat plasma after 50 mins before secretagogue challenge measured after every 5 to 15 mins; type: functional, organism-based
Summary of the method: (§4)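 Female Wistar rats (200-250 g) with jugular and carotid cannulas, pentobarbital-anesthetized (50 mg/kg ip); vehicle or compound given iv via jugular cannula, GH secretagogue (10 μg/kg iv) 50 min later.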

Rattus norvegicus [21] = assay: Inhibition of secretagogue-induced growth hormone release in Wistar rat assessed as reduction in plasma growth hormone area under the curve at 0.2 mg/kg, iv treated 50 mins before secretagogue challenge measured after every 5 to 15 mins; type: functional; parameters: scale not given: the % may be the effect or the level left; summary of the method: as §4
Rattus norvegicus [22] = assay: Inhibition of secretagogue-induced growth hormone release in Wistar rat assessed as reduction in plasma growth hormone area under the curve at 2 mg/kg, iv treated 50 mins before secretagogue challenge measured after every 5 to 15 mins; type: functional; parameters: scale not given: the % may be the effect or the level left; summary of the method: as §4
[23] = Aqueous solubility of the compound; type: physicochemical; conditions: buffer
[24] = Plasma clearance in rat at 2 mg/kg, iv and 10 mg/kg, po; type: ADME, organism-based
[25] = Half life in rat at 2 mg/kg, iv and 10 mg/kg, po; type: ADME, organism-based; conditions: in vivo
[26] = Volume of distribution at steady state in rat at 2 mg/kg, iv and 10 mg/kg, po; type: ADME, organism-based; conditions: in vivo, read-out: Vdss
[27] = Oral bioavailability in rat at 2 mg/kg, iv and 10 mg/kg, po iv; type: ADME, organism-based; conditions: in vivo

SMILES | IC50 [7] [nM] | Ki [8] [nM] | other results
Cc1cc(C)cc(-c2cnc3cc(Cl)c(-c4ccc(=O)[nH]c4)cc3c2OCC[C@H]2CCCCN2)c1 | 0.29 | 0.27 | clearance [1]: 5 mL/min/kg; half-life [2]: 0.55 h; Vd [3]: 0.094 L/kg; fold change (FC) (Homo sapiens [4]): > 1000; fold change (FC) (Homo sapiens [5]): > 1000; fold change (FC) (Homo sapiens [6]): > 1000
Cc1cc(C)cc(-c2cnc3cc(Cl)c(-c4ccc(CO)cc4)cc3c2OCC[C@H]2CCCCN2)c1 | 13 | 0.1 | 
Cc1cc(C)cc(-c2cnc3cc(Cl)c(-c4ccc(Cl)nc4)cc3c2OCC[C@H]2CCCCN2)c1 | 11 | 0.13 | 
Cc1cc(C)cc(-c2cnc3cc(Cl)c(-c4ccc(F)nc4)cc3c2OCC[C@H]2CCCCN2)c1 | 4.7 | 0.12 | 
Cc1cc(C)cc(-c2cnc3cc(Cl)c(-c4ccc(N)nc4)cc3c2OCC[C@H]2CCCCN2)c1 | 34 | 0.6 | 
Cc1cc(C)cc(-c2c(OCCC3CCCCN3)c3cc(-c4ccncn4)c(Cl)cc3[nH]c2=O)c1 (configuration not stated) |  | 1400 | IC50 [9]: 3.2 nM
Cc1cc(C)cc(-c2cnc3cc(Cl)c(C(=O)Nc4ccncn4)cc3c2OCC[C@H]2CCCCN2)c1 |  | 20 | IC50 [9]: 2440 nM
OCc1cccc(-c2ccc3ncc(-c4cccc(CO)c4)c(OCC[C@H]4CCCCN4)c3c2)c1 | 11 | 0.13 | 
Cc1cc(C)cc(-c2cnc3cc(Cl)c(-c4ccncc4)cc3c2OCC[C@H]2CCCCN2)c1 | 20 | 0.11 | 
Cc1cc(C)cc(-c2cnc3cc(Cl)c(-c4cccc(O)c4)cc3c2OCC[C@H]2CCCCN2)c1 | 1.1 | 0.037 | 
Cc1cc(C)cc(-c2cnc3cc(Cl)c(-c4ccc(O)cc4)cc3c2OCC[C@H]2CCCCN2)c1 | 0.38 | 0.08 | 
Cc1cc(C)cc(-c2cnc3cc(Cl)c(-c4cccc(C(N)=O)c4)cc3c2OCCCN)c1 | 0.38 | 0.08 | 
Cn1cc(-c2cc3c(OCC[C@H]4CCCCN4)c(-c4cccc(CO)c4)cnc3cc2Cl)cn1 | 8.3 | 0.13 | 
Cc1cc(C)cc(-c2c(OCC[C@H]3CCCCN3)c3cc(-c4ccc(F)cc4)c(Cl)cc3[nH]c2=O)c1 |  | 1.5 | 
Cc1cc(C)cc(-c2cnc3cc(Cl)c(-c4cccc(O)c4)cc3c2OCCCN)c1 | 4.8 | 0.025 | clearance [10]: 52 mL/min/kg; half-life [11]: 2.9 h; Vd [12]: 9.4 L/kg; bioavailability [13]: 17%; clearance [14]: 7.1 mL/min/kg; half-life [15]: 11 h; Vd [16]: 5.7 L/kg; Activity (Rattus norvegicus [17]): 35%; Activity (Rattus norvegicus [18]): 53%; Activity (Rattus norvegicus [19]): Dose-dependent effect; inhibition (Rattus norvegicus [20]): Dose-dependent effect; Activity (Rattus norvegicus [21]): 38%; Activity (Rattus norvegicus [22]): 91%; solubility [23]: Insoluble
COc1ccc(-c2cc3c(OCC[C@H]4CCCCN4)c(-c4cc(C)cc(C)c4)cnc3cc2Cl)cn1 | 50 | 0.65 | 
Cc1cc(C)cc(-c2cnc3cc(Cl)c(-c4cccnc4)cc3c2OCC[C@H]2CCCCN2)c1 | 8.3 | 0.13 | 
Cc1cc(C)cc(-c2cnc3cc(Cl)c(-c4cnn(C)c4)cc3c2OCC[C@H]2CCCCN2)c1 |  |  | clearance [24]: 14 mL/min/kg; half-life [25]: 3.7 h; Vd [26]: 3.1 L/kg; bioavailability [27]: 27%; fold change (FC) (Homo sapiens [4]): > 1000; fold change (FC) (Homo sapiens [5]): > 1000; fold change (FC) (Homo sapiens [6]): > 1000
Cc1cc(C)cc(-c2cnc3cc(Cl)c(-c4cccc(C(N)=O)c4)cc3c2OCC[C@H]2CCCCN2)c1 | 0.39 | 0.038 | 
